In ChEMBL document CHEMBL2321650, “Novel HldE-K inhibitors leading to attenuated Gram negative bacterial virulence” (J Med Chem, 2013):
Converted amounts (≈) assume the structure as drawn. The source made the active and inactive calls. The rule behind the calls is not given here.

Columns and labels:
Escherichia coli [1] = test: Inhibition of Escherichia coli O18:K1 C7 hldE-K expressed in Escherichia coli BL21 using D-manno-heptose 7-phosphate as substrate incubated for 30 mins prior to substrate addition measured after 30 mins by luminescence assay
Procedure, shortened: (§1)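 E. coli HldE (His-tagged, IPTG-induced, Ni-NTA-purified), 3 nM, preincubated 30 min at room temperature with inhibitor in Hepes pH 7.5, MnCl₂, KCl, 0.012% Triton-X100, DTT, MBP. Reaction with 0.2 μM heptose 7-phosphate and 0.2 μM ATP, 30 min at room temperature. Remaining ATP read by luciferase/luciferin luminescence; 6−10 concentrations fitted to a Langmuir model for IC50.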

[2] = Competitive reversible inhibition of Escherichia coli O18:K1 C7 hldE-K expressed in Escherichia coli BL21 using D-manno-heptose 7-phosphate as substrate incubated for 30 mins prior to substrate addition measured after 30 mins by double reciprocal plot analysis in presence of ATP
Procedure, shortened: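 ATP competition on E. coli HldE-K at 2 μM D-manno-heptose 7-phosphate with varied ATP. Initial velocities read by luciferase luminescence and analysed as a double reciprocal plot of 1/v versus 1/[ATP].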

[3] = Inhibition of Escherichia coli O18:K1 C7 hldE-K expressed in Escherichia coli BL21 using beta-heptose 7-phosphate as substrate incubated for 30 mins prior to substrate addition measured after 30 mins by luminescence assay; procedure, shortened: as §1
Escherichia coli [4] = test: Inhibition of Escherichia coli O18:K1 C7 hldE-K expressed in Escherichia coli BL21 using beta-heptose 7-phosphate as substrate incubated for 30 mins prior to substrate addition measured after 30 mins by luminescence assay in presence of Triton-X 100
Procedure, shortened: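 E. coli HldE kinase luminescence assay with Triton-X100 at 100 μM to 1 mM added to test for promiscuous, aggregation-type inhibition. Otherwise 3 nM enzyme, 30 min inhibitor preincubation, and 30 min reaction with heptose 7-phosphate and ATP at room temperature.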

Escherichia coli [5] = test: Antimicrobial activity against wild type Escherichia coli O18:K1:H7 after overnight incubation; type: functional
Procedure, shortened: (§2)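 Broth microdilution MIC in cation-adjusted MHB, final inoculum 5 × 10⁵ CFU/mL from early-to-log preculture; serial compound dilutions in 2% DMSO, overnight at 35 °C, growth scored visually. Each strain tested with and without erythromycin (1 μg/mL for K12 ΔacrAB ΔtolC, 8 μg/mL for K1 wild type, 1 μg/mL for K1 ΔtolC).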

Escherichia coli [6] = test: Antimicrobial activity against hldE-deficient Escherichia coli O18:K1:H7 after overnight incubation; type: functional
Escherichia coli [7] = test: Antimicrobial activity against tolC-deficient Escherichia coli O18:K1:H7 after overnight incubation in presence of erythromycin; type: functional; procedure, shortened: as §2
Escherichia coli [8] = test: Antimicrobial activity against acrAB, tolC-deficient Escherichia coli str. K-12 substr. MG1655 after overnight incubation in absence of erythromycin; type: functional; procedure, shortened: as §2
Escherichia coli [9] = test: Antimicrobial activity against acrAB, tolC-deficient Escherichia coli str. K-12 substr. MG1655 assessed as inhibition of LPS synthesis at 2 ug/mL after 5 hrs by silver staining-based electrophoretic analysis; type: functional
Procedure, shortened: (§3)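 Exponential LB cultures diluted to 5 × 10⁵ CFU/mL, incubated with compound (from water/DMSO 50/50) at 37 °C about 5 h to OD 0.2−0.4. OD-normalized pellets were PBS-washed, SDS-denatured at 95−100 °C, proteinase K-treated 1 h at 55 °C, and run on 16% SDS-PAGE with silver staining. The lowest dose yielding Re-LPS was recorded.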

[10] = Inhibition of Serratia marcescens NEM017811 hldE-K expressed in Escherichia coli BL21 using beta-heptose 7-phosphate as substrate incubated for 30 mins prior to substrate addition measured after 30 mins by luminescence assay
Procedure, shortened: (§4)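 HldE kinase luminescence assay as for E. coli, with enzyme at 20 nM for K. pneumoniae, 20 nM for N. meningitidis and 10 nM for S. marcescens. Heptose 7-phosphate and ATP each at 0.2 μM; 30 min preincubation and 30 min reaction at room temperature.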

HepG2 = test: Cytotoxicity against human HepG2 cells after overnight incubation by one cell proliferation assay; type: cell-based
Procedure, shortened: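 HepG2 cells at 2 × 10⁴ per well in EMEM with 10% FBS, grown overnight at 37 °C in 5% CO₂. Medium then replaced by compound dilutions in medium with 2% DMSO for overnight incubation. Viability read by CellTiter Aqueous One MTS absorbance at 490 nm.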

Escherichia coli [11] = test: Antimicrobial activity against acrAB, tolC-deficient Escherichia coli str. K-12 substr. MG1655 after 18 to 22 hrs; type: functional
Klebsiella pneumoniae = test: Inhibition of Klebsiella pneumoniae ATCC 700603 hldE-K expressed in Escherichia coli BL21 using beta-heptose 7-phosphate as substrate incubated for 30 mins prior to substrate addition measured after 30 mins by luminescence assay; settings: ATCC 700603, BL21; procedure, shortened: as §4
Escherichia coli [12] = test: Antimicrobial activity against acrAB, tolC-deficient Escherichia coli str. K-12 substr. MG1655 after overnight incubation in presence of erythromycin; type: functional; procedure, shortened: as §2
Escherichia coli [13] = test: Antimicrobial activity against tolC-deficient Escherichia coli O18:K1:H7 after overnight incubation in absence of erythromycin; type: functional; procedure, shortened: as §2
[14] = Inhibition of Escherichia coli O18:K1 C7 ribokinase expressed in Escherichia coli BL21 using D-ribose as substrate incubated for 30 mins prior to substrate addition measured after 30 mins by luminescence assay
Procedure, shortened: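 Ribokinase run as the HldE kinase assay: purified E. coli ribokinase at 0.6 nM, 3 μM D-ribose, 3 μM ATP. Inhibitor preincubated 30 min, reaction run 30 min at room temperature, luciferase luminescence read-out, IC50 from 6−10 concentrations.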

Escherichia coli [15] = test: Antimicrobial activity against tolC-deficient Escherichia coli O18:K1:H7 assessed as inhibition of LPS synthesis at 16 ug/mL after 5 hrs by silver staining-based electrophoretic analysis; type: functional, organism-based; procedure, shortened: as §3
[16] = Inhibition of Neisseria meningitidis 2C43 hldE-K expressed in Escherichia coli BL21 using beta-heptose 7-phosphate as substrate incubated for 30 mins prior to substrate addition measured after 30 mins by luminescence assay; procedure, shortened: as §4

Q: Which results are given for `COc1cccc(OC)c1-c1cnnc(NCc2nc3ccccc3s2)n1`?
A: inhibition (Escherichia coli [1]): Active; Ki [2]: 2500 nM; IC50 [3]: 2000 nM; inhibition (Escherichia coli [4]): Active

Q: Which MIC (Escherichia coli [5]) does the source give for `CC[C@H]1OC(=O)[C@H](C)C(=O)[C@H](C)[C@@H](O[C@@H]2O[C@H](C)C[C@H](N(C)C)[C@H]2O)[C@](C)(OC)C[C@@H](C)C(=O)[C@H](C)[C@H]2N(CCCCn3cnc(-c4cccnc4)c3)C(=O)O[C@]12C` [TELITHROMYCIN] here?
A: The MIC was 8 µg/mL (≈ 9.85 µM).

Q: What about the MIC (Escherichia coli [6]) of the same compound?
A: The MIC was 0.25 µg/mL (≈ 0.308 µM).

Q: Which results are given for `CO[C@H]1/C=C/O[C@@]2(C)Oc3c(C)c(O)c4c(O)c(c(/C=N/N5CCN(C)CC5)c(O)c4c3C2=O)NC(=O)/C(C)=C\C=C\[C@H](C)[C@H](O)[C@@H](C)[C@@H](O)[C@@H](C)[C@H](OC(C)=O)[C@@H]1C` [RIFAMPIN]?
A: MIC (Escherichia coli [5]): 8 µg/mL (≈ 9.72 µM); MIC (Escherichia coli [6]): 0.125 µg/mL (≈ 0.152 µM)

Q: With `CC[C@H]1OC(=O)[C@H](C)[C@@H](O[C@H]2C[C@@](C)(OC)[C@@H](O)[C@H](C)O2)[C@H](C)[C@@H](O[C@@H]2O[C@H](C)C[C@H](N(C)C)[C@H]2O)[C@](C)(O)C[C@@H](C)C(=O)[C@H](C)[C@@H](O)[C@]1(C)O` [ERYTHROMYCIN] as the compound, how does the MIC (Escherichia coli [5]) read?
A: Its MIC is 32 µg/mL (≈ 43.6 µM).

Q: And the MIC (Escherichia coli [6])?
A: The MIC was 0.5 µg/mL (≈ 0.681 µM).

Q: Which results are given for `O=C(COc1ccc2sc(CNc3nncc(-c4c(Cl)cccc4Cl)n3)nc2c1)NCCO`?
A: MIC (Escherichia coli [7]): 16 µg/mL; MIC (Escherichia coli [8]): > 32 µg/mL; IC50 [3]: 49 nM; inhibition (Escherichia coli [9]): Active; IC50 [10]: 76 nM; Activity (HepG2): > 32 µg/mL; MIC (Escherichia coli [11]): > 32 µg/mL; IC50 (Klebsiella pneumoniae): 150 nM; MIC (Escherichia coli [12]): 2 µg/mL; MIC (Escherichia coli [13]): > 32 µg/mL; IC50 [14]: > 300000 nM; inhibition (Escherichia coli [15]): Active; IC50 [16]: 1900 nM
